What was measured:
Mus musculus = test: Immunomodulatory activity in ip dosed BALB/c mouse assessed as reduction in lymphocyte using FITC-conjugated hamster antimouse CD3e antibody by flow cytometry; type: functional
Procedure, shortened: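 Male BALB/c mice given the alcohol form intraperitoneally; peripheral blood taken from posterior vena cava 24 h later, hemolyzed and fixed. CD3+ T and CD45R+ (B220) B cells counted by two-colour flow cytometry. ED50 is the dose lowering lymphocyte count by 50% versus vehicle-treated controls; 5 animals per compound.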

[1] = biological target: Sphingosine 1-phosphate receptor 1 (Homo sapiens, UniProt P21453); test: Agonist activity at human S1P1 receptor expressed in human Chem1 cells assessed as intracellular calcium mobilization; type: functional, cell-based
[2] = biological target: Sphingosine 1-phosphate receptor 3 (Homo sapiens, UniProt Q99500); test: Agonist activity at human S1P3 receptor expressed in CHO cells assessed as intracellular calcium mobilization; type: functional, cell-based
Rattus norvegicus = test: Toxicity in iv dosed Sprague-Dawley rat assessed as reduction in heart rate; type: organism-based; conditions: in vivo
Procedure, shortened: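 Male Sprague-Dawley rats anesthetized with ip pentobarbital sodium (50 mg/kg); phosphate form injected iv over about 30 s at 0.03 to 3 mg/kg. Heart rate counted from R waves of lead II ECG before dosing and 1, 2, 3, 4, 5, 10 and 15 min after. ID50 is the dose lowering heart rate by 50% versus vehicle control; 3-6 animals per compound.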

Chain of Sphingosine 1-phosphate receptor 3 (Q99500 whole entry): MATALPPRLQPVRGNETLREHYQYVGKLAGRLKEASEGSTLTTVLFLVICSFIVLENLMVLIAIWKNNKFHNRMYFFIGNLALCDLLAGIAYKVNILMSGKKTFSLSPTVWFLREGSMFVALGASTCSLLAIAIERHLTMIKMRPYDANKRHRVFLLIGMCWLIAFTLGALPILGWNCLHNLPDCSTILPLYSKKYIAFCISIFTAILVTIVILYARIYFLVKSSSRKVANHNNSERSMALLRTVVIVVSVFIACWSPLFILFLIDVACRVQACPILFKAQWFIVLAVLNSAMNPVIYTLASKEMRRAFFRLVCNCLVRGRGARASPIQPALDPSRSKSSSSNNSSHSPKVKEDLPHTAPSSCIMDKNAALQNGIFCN
Chain of Sphingosine 1-phosphate receptor 1 (P21453 whole entry): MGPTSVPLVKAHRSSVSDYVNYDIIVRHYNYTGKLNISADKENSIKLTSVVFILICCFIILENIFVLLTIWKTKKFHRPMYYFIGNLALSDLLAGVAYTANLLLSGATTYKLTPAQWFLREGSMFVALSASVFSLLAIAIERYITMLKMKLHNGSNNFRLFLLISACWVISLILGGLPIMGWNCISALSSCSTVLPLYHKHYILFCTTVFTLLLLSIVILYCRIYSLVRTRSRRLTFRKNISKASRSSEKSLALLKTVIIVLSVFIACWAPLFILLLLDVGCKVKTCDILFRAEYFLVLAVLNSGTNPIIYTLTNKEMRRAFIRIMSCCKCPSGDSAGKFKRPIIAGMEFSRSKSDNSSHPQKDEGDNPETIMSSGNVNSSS

Molecule `COc1ccc(Sc2ccc(-c3ccc(CCC(N)(CO)CO)cc3)c(F)c2)cc1` has an ED50 (Mus musculus) of 0.28 mg/kg.

In the case of `COc1cccc(Sc2ccc(-c3ccc(CCC(N)(CO)CO)cc3)c(F)c2)c1`, the ED50 (Mus musculus) is reported as 0.11 mg/kg.

Work on `NC(CO)(CO)CCc1ccc(-c2ccc(SCc3ccccc3)cc2F)cc1` yielded an ED50 (Mus musculus) of 0.04 mg/kg.

`Cc1ccc(Sc2ccc(-c3ccc(CCC(N)(CO)COP(=O)(O)O)cc3)c(F)c2)cc1` (configuration not stated) was tested, and the EC50 [1] was 3 nM and the EC50 [2] was greater than 1000 nM.

Work on `CC(C)c1ccc(Sc2ccc(-c3ccc(CCC(N)(CO)CO)cc3)c(F)c2)cc1` yielded an ED50 (Mus musculus) of 0.15 mg/kg.

Molecule `CCCCOc1ccc(-c2ccc(CCC(N)(CO)COP(=O)(O)O)cc2)c(F)c1.F` (configuration not stated) has an EC50 [1] of 0.53 nM, an EC50 [2] of 51 nM and an ID50 (Rattus norvegicus) of 0.009 mg/kg.

Work on `CCCCOc1cc(F)c(-c2ccc(CCC(N)(CO)COP(=O)(O)O)cc2)cc1F` (configuration not stated) yielded an EC50 [1] of 1.2 nM and an EC50 [2] greater than 1000 nM.

With `CCCCOc1ccc(-c2ccc(CCC(N)(CO)COP(=O)(O)O)cc2)cc1Cl` (configuration not stated) the EC50 [1] was 3.1 nM and the EC50 [2] was greater than 1000 nM.

`NC(CO)(CO)CCc1ccc(-c2ccc(Sc3ccc(C(F)(F)F)cc3)cc2F)cc1` gave an ED50 (Mus musculus) of 0.34 mg/kg.

Work on `Cc1cccc(Sc2ccc(-c3ccc(CCC(N)(CO)COP(=O)(O)O)cc3)c(F)c2)c1` (configuration not stated) yielded an EC50 [1] of 2 nM, an EC50 [2] greater than 1000 nM and an ID50 (Rattus norvegicus) of 0.063 mg/kg.

Work on `Cc1ccc(Sc2ccc(-c3ccc(CCC(N)(CO)COP(=O)(O)O)c(Cl)c3)c(F)c2)cc1` (configuration not stated) yielded an EC50 [1] of 4.2 nM, an EC50 [2] greater than 1000 nM and an ID50 (Rattus norvegicus) of 0.016 mg/kg.

Molecule `NC(CO)(CO)CCc1ccc(-c2ccc(Oc3ccccc3)cc2)cc1Cl` has an ED50 (Mus musculus) of 0.16 mg/kg.

With `NC(CO)(CO)CCc1ccc(-c2ccc(OCc3ccccc3)cc2)cc1Cl` the ED50 (Mus musculus) was 0.13 mg/kg.

`CCCCOc1ccc(-c2ccc(CCC(N)(CO)CO)cc2)c(C)c1` showed an ED50 (Mus musculus) of 3.4 mg/kg.

Molecule `NC(CO)(CO)CCc1ccc(-c2ccc(Sc3ccc(F)cc3)cc2F)cc1` has an ED50 (Mus musculus) of 0.07 mg/kg.

In the case of `NC(CO)(CO)CCc1ccc(-c2ccc(Sc3cccc(F)c3)cc2F)cc1`, the ED50 (Mus musculus) is reported as 0.16 mg/kg.

Work on `NC(CO)(CCc1ccc(-c2ccc(OCc3ccccc3)cc2)cc1Cl)COP(=O)(O)O` (configuration not stated) yielded an EC50 [1] of 1.6 nM, an EC50 [2] of 13 nM and an ID50 (Rattus norvegicus) of 0.017 mg/kg.

In the case of `NC(CO)(CO)CCc1ccc(-c2ccc(OCc3ccccc3)cc2F)cc1`, the ED50 (Mus musculus) is reported as 0.01 mg/kg.

For `NC(CO)(CO)CCc1ccc(-c2ccc(SCc3ccccc3)cc2)cc1Cl`, the ED50 (Mus musculus) was 0.08 mg/kg.

With `NC(CO)(CO)CCc1ccc(-c2ccc(Sc3ccccc3)cc2F)cc1` the ED50 (Mus musculus) was 0.42 mg/kg.

For `NC(CO)(CCc1ccc(-c2ccc(SCc3ccccc3)cc2F)cc1)COP(=O)(O)O` (configuration not stated), the EC50 [1] was 0.84 nM, the EC50 [2] was 4.9 nM and the ID50 (Rattus norvegicus) was 0.008 mg/kg.

`NC(CO)(CO)CCc1ccc(-c2ccc(Sc3ccc(Cl)cc3)cc2F)cc1` gave an ED50 (Mus musculus) of 0.18 mg/kg.

`CCc1ccc(Sc2ccc(-c3ccc(CCC(N)(CO)CO)cc3)c(F)c2)cc1` showed an ED50 (Mus musculus) of 0.04 mg/kg.

For `CCCCOc1cc(F)c(-c2ccc(CCC(N)(CO)CO)cc2)cc1F`, the ED50 (Mus musculus) was 0.15 mg/kg.

For `CCCCOc1ccc(-c2ccc(CCC(N)(CO)CO)cc2)cc1F`, the ED50 (Mus musculus) was 0.21 mg/kg.

For `CCCCOc1ccc(-c2ccc(CCC(N)(CO)CO)cc2)cc1Cl`, the ED50 (Mus musculus) was 1.3 mg/kg.

Molecule `NC(CO)(CO)CCc1ccc(-c2ccc(Oc3ccccc3)cc2)cc1` has an ED50 (Mus musculus) of 0.25 mg/kg.

For `CCCCOc1ccc(-c2ccc(CCC(N)(CO)COP(=O)(O)O)cc2)cc1F` (configuration not stated), the EC50 [1] was 1.3 nM and the EC50 [2] was greater than 1000 nM.

In the case of `CCCCCc1ccc(-c2ccc(CCC(N)(CO)CO)c(Cl)c2)cc1`, the ED50 (Mus musculus) is reported as 0.11 mg/kg.

With `CCCCOc1ccc(-c2ccc(CCC(N)(CO)CO)cc2)cc1` the ED50 (Mus musculus) was 0.22 mg/kg.

Molecule `CCCCOc1ccc(-c2ccc(CCC(N)(CO)CO)c(Cl)c2)cc1` has an ED50 (Mus musculus) of 0.08 mg/kg.

With `NC(CO)(CCc1ccc(-c2ccc(OCc3ccccc3)cc2F)cc1)COP(=O)(O)O` (configuration not stated) the EC50 [1] was 1.1 nM, the EC50 [2] was 4.1 nM and the ID50 (Rattus norvegicus) was 0.014 mg/kg.

`Cc1ccc(Oc2ccc(-c3ccc(CCC(N)(CO)COP(=O)(O)O)cc3)c(F)c2)cc1` (configuration not stated) showed an EC50 [1] of 1.8 nM, an EC50 [2] of 83 nM and an ID50 (Rattus norvegicus) of 0.016 mg/kg.

In the case of `NC(CO)(CCc1ccc(-c2ccc(Sc3ccccc3)cc2F)cc1)COP(=O)(O)O` (configuration not stated), the EC50 [1] is reported as 3.6 nM and the EC50 [2] is reported as greater than 1000 nM.

Work on `CCCCOc1ccc(-c2ccc(CCC(N)(CO)CO)cc2)c(F)c1` yielded an ED50 (Mus musculus) of 0.06 mg/kg.

Molecule `CCCCOc1ccc(-c2ccc(CCC(N)(CO)COP(=O)(O)O)c(Cl)c2)cc1` (configuration not stated) has an EC50 [1] of 0.62 nM, an EC50 [2] greater than 1000 nM and an ID50 (Rattus norvegicus) of 0.013 mg/kg.

For `Cc1ccc(Oc2ccc(-c3ccc(CCC(N)(CO)CO)cc3)c(F)c2)cc1`, the ED50 (Mus musculus) was 0.04 mg/kg.

Molecule `Cc1ccc(Sc2ccc(-c3ccc(CCC(N)(CO)CO)cc3)c(F)c2)cc1` has an ED50 (Mus musculus) of 0.05 mg/kg.

Molecule `Cc1cccc(Sc2ccc(-c3ccc(CCC(N)(CO)CO)cc3)c(F)c2)c1` has an ED50 (Mus musculus) of 0.13 mg/kg.

`Cc1ccc(Sc2ccc(-c3ccc(CCC(N)(CO)CO)c(Cl)c3)c(F)c2)cc1` was tested, and the ED50 (Mus musculus) was 0.04 mg/kg.

Molecule `NC(CO)(CCc1ccc(-c2ccc(Oc3ccccc3)cc2)cc1)COP(=O)(O)O` (configuration not stated) has an EC50 [1] of 21 nM, an EC50 [2] greater than 1000 nM and an ID50 (Rattus norvegicus) of 0.14 mg/kg.

`NC(CO)(CCc1ccc(-c2ccc(Oc3ccccc3)cc2)cc1Cl)COP(=O)(O)O` (configuration not stated) gave an EC50 [1] of 4.7 nM, an EC50 [2] greater than 1000 nM and an ID50 (Rattus norvegicus) of 0.087 mg/kg.

Work on `CCCCCc1ccc(-c2ccc(CCC(N)(CO)CO)cc2)c(F)c1` yielded an ED50 (Mus musculus) of 0.1 mg/kg.

`CCCCCc1ccc(-c2ccc(CCC(N)(CO)COP(=O)(O)O)cc2)c(F)c1` (configuration not stated) gave an EC50 [1] of 1.1 nM and an EC50 [2] greater than 1000 nM.

With `CCCCCc1ccc(-c2ccc(CCC(N)(CO)COP(=O)(O)O)c(Cl)c2)cc1` (configuration not stated) the EC50 [1] was 0.64 nM and the EC50 [2] was greater than 1000 nM.

Work on `CCCCOc1ccc(-c2ccc(CCC(N)(CO)COP(=O)(O)O)cc2)cc1` (configuration not stated) yielded an EC50 [1] of 0.81 nM, an EC50 [2] greater than 1000 nM and an ID50 (Rattus norvegicus) of 0.008 mg/kg.

Molecule `CCCCCCCCc1ccc(CCC(N)(CO)COP(=O)(O)O)cc1` (configuration not stated) has an ID50 (Rattus norvegicus) of 0.012 mg/kg.

Molecule `CCCCCCCCc1ccc(CCC(N)(CO)CO)cc1` [FINGOLIMOD] has an ED50 (Mus musculus) of 0.02 mg/kg.

From ChEMBL document CHEMBL1156200, “Removal of sphingosine 1-phosphate receptor-3 (S1P(3)) agonism is essential, but inadequate to obtain immunomodulating 2-aminopropane-1,3-diol S1P(1) agonists with reduced effect on heart rate” (J Med Chem, 2010)
